Data: ChEMBL document CHEMBL4732265, “Identification of Piperidine-3-carboxamide Derivatives Inducing Senescence-like Phenotype with Antimelanoma Activities” (ACS Med Chem Lett, 2021)
Activity calls are given as the source filed them. The calls are words filed in the database; no cut-off is given here.

How the values were obtained:
A-375 [1] = assay: Antiproliferative activity in human A-375 cells assessed as reduction of cell number; assay type: functional, cell-based
Method in brief: (§1)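 A375 human melanoma cells exposed to compound for 3 days in 3-fold serial dilution in 0.5% DMSO. Cells were stained with Hoechst 33342, LysoTracker Red DND-99 and CellMask, then imaged and segmented by a customized algorithm. Cell number per well was counted, and IC50 is the concentration reducing cell number by 50%, taken from dose–response curves. Run in duplicate.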

A-375 [2] = assay: Induction of senescence in human A-375 cells treated for 3 days by Hoechst staining based imaging analysis; assay type: functional, cell-based; details: A-375, 72 h
Method in brief: (§2)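 A375 melanoma cells were treated for 3 days with a 3-fold dilution series in 0.5% DMSO and stained with Hoechst 33342, LysoTracker Red DND-99 and CellMask. Image analysis scored cell and nucleus size, granule size and spacing, and cytoplasmic texture to give the percentage of senescent cells per well. EC50 is the concentration inducing senescence in half the population, taken from dose–response curves. Run in duplicate; Z′ about 0.8.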

A-375 [3] = assay: Induction of cell senescence in human A-375 cells assessed by increased SA-beta-Gal activity at 37 nM measured after 3 days by Hoechst staining based imaging analysis; assay type: functional; details: time 3.0 day
Method in brief: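 A375 cells were treated with or without 37 nM agent in 0.5% DMSO for 3 days. Senescence was read in two ways: by Hoechst 33342/LysoTracker Red/CellMask phenomic imaging, and by SA-β-gal staining.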

[4] = Metabolic stability at phase 1 in human liver microsomes; assay type: ADME, Microsome
A-375 [5] = assay: Induction of senescence-like phenotype in human A-375 cells assessed as phenotypic changes after 3 days; assay type: functional, cell-based; details: time 3.0 day; method in brief: as §2
A-375 [6] = assay: Anti melanoma activity in human A-375 cells assessed by decreased cell number measured after 3 days; assay type: functional, cell-based; details: time 3.0 day; method in brief: as §1
[7] = Metabolic stability at phase 1 in mouse liver microsomes; assay type: ADME, Microsome
A-375 [8] = assay: Anti melanoma activity in human A-375 cells assessed as inhibition of cell growth after 3 days; assay type: functional, cell-based; details: time 3.0 day; method in brief: as §1
A-375 [9] = assay: Induction of senescence-like phenotype in human A-375 cells assessed as nucleus size with increasing cytoplasmic granularity after 3 days by staining based imaging assay; assay type: functional, cell-based; details: time 3.0 day; method in brief: as §2
A-375 [10] = assay: Induction of senescence-like phenotype in human A-375 cells assessed as enlarged cell size after 3 days by staining based imaging assay; assay type: functional; details: time 3.0 day; method in brief: as §2

## O=C(Nc1ccc(-c2cscn2)cc1)C1CCCN(Cc2ccccc2F)C1 (centres undefined)
A-375 [1]
  IC50: 4 µM
A-375 [2]
  EC50: 7 µM

## O=C(Nc1ccc(-c2c[nH]cn2)cc1)C1CCCN(Cc2ccc(F)c(F)c2)C1 (centres undefined)
A-375 [1]
  IC50: > 20 µM
A-375 [2]
  EC50: 16 µM

## O=C(Nc1ccc(-c2ccc[nH]2)cc1F)[C@H]1CCCN(Cc2ccc(F)c(F)c2)C1
A-375 [1]
  IC50: 0.13 µM
A-375 [2]
  EC50: 0.1 µM

## O=C(Nc1ccc(-c2cscn2)cc1)[C@@H]1CCCN(Cc2ccc(F)c(F)c2)C1
A-375 [1]
  IC50: 6 µM
A-375 [2]
  EC50: 4 µM

## O=C(Nc1ccc(-c2ccc[nH]2)cc1)[C@H]1CCCN(Cc2ccc3c(c2)OCO3)C1
A-375 [1]
  IC50: 0.22 µM
A-375 [2]
  EC50: 0.16 µM

## Cc1cc(NC(=O)[C@H]2CCCN(Cc3ccc(F)c(F)c3)C2)ccc1-c1ccc[nH]1
A-375 [1]
  IC50: 0.73 µM
A-375 [2]
  EC50: 3 µM

## O=C(Nc1ccc(-c2cscn2)cc1)C1CCCN(Cc2ccc(Cl)c(Cl)c2)C1 (centres undefined)
A-375 [1]
  IC50: 1.73 µM
A-375 [2]
  EC50: 3 µM

## O=C(Nc1ccc(-c2cscn2)cc1)C1CCCN(Cc2cccc(F)c2)C1 (centres undefined)
A-375 [1]
  IC50: 2.45 µM
A-375 [2]
  EC50: 5 µM

## O=C(Nc1ccc(-c2cscn2)cc1)C1CCCN(Cc2ccccc2)C1 (centres undefined)
A-375 [1]
  IC50: > 20 µM
A-375 [2]
  EC50: > 20 µM

## O=C(Nc1ccc(-c2ccsc2)cc1)C1CCCN(Cc2ccc(F)c(F)c2)C1 (centres undefined)
A-375 [1]
  IC50: 0.95 µM
A-375 [2]
  EC50: 1.93 µM

## O=C(Nc1ccc(-c2ccc[nH]2)cc1)C1CCCN(Cc2ccc(F)c(F)c2)C1 (centres undefined)
A-375 [1]
  IC50: 0.36 µM
A-375 [2]
  EC50: 0.72 µM

## O=C(Nc1ccc(-c2cscn2)cc1)C1CCCN(S(=O)(=O)c2ccc(F)c(F)c2)C1 (centres undefined)
A-375 [1]
  IC50: > 20 µM
A-375 [2]
  EC50: > 20 µM

## O=C(Nc1ccc(-c2ccccn2)cc1)C1CCCN(Cc2ccc(F)c(F)c2)C1 (centres undefined)
A-375 [1]
  IC50: 9 µM
A-375 [2]
  EC50: 11 µM

## O=C(Nc1ccc(-c2cscn2)cc1)C1CCCN(Cc2cccc(F)c2F)C1 (centres undefined)
A-375 [1]
  IC50: 1.48 µM
A-375 [2]
  EC50: 10 µM

## O=C(Nc1ccc(-c2cscn2)cc1)C1CCCN(Cc2ccc3c(c2)OCO3)C1 (centres undefined)
A-375 [1]
  IC50: 0.63 µM
A-375 [2]
  EC50: 0.6 µM

## O=C(Nc1ccc(-c2ccc[nH]2)nc1)[C@H]1CCCN(Cc2ccc(F)c(F)c2)C1
A-375 [1]
  IC50: 3.01 µM
A-375 [2]
  EC50: 4 µM

## COc1cccc2c1C(=O)c1c(O)c3c(c(O)c1C2=O)C[C@@](O)(C(=O)CO)C[C@@H]3O[C@H]1C[C@H](N)[C@H](O)[C@H](C)O1 [DOXORUBICIN]
A-375 [1]
  IC50: 0.008 µM
A-375 [3]
  Activity: Active

## O=C(Nc1ccc(-c2cscn2)cc1)C1CCCN(Cc2cccnc2)C1 (centres undefined)
A-375 [1]
  IC50: > 20 µM
A-375 [2]
  EC50: > 20 µM

## O=C(Nc1ccc(-c2cccnc2)cc1)C1CCCN(Cc2ccc(F)c(F)c2)C1 (centres undefined)
A-375 [1]
  IC50: 0.61 µM
A-375 [2]
  EC50: 1.06 µM

## O=C(Nc1ccc(-c2cscn2)cc1)C1CCCN(Cc2cc(F)cc(F)c2)C1 (centres undefined)
A-375 [1]
  IC50: 1.36 µM
A-375 [2]
  EC50: 1.5 µM

## O=C(Nc1ccc(-c2ccccc2)cc1)C1CCCN(Cc2ccc(F)c(F)c2)C1 (centres undefined)
A-375 [1]
  IC50: 2.58 µM
A-375 [2]
  EC50: 5 µM

## O=C(Nc1ccc(-c2cscn2)cc1)C1CCCN(Cc2ccc(F)c(F)c2)C1 (centres undefined)
[4]
  Stabilty: Stable
A-375 [5]
  Activity: Active
A-375 [1]
  IC50: 0.88 µM
A-375 [6]
  Activity: Active
A-375 [2]
  EC50: 1.24 µM
[7]
  Stabilty: Stable

## O=C(Nc1ccc(-c2ccn[nH]2)cc1)C1CCCN(Cc2ccc(F)c(F)c2)C1 (centres undefined)
A-375 [1]
  IC50: 0.52 µM
A-375 [2]
  EC50: 0.58 µM

## O=C(Nc1ccc(-c2cscn2)cc1)C1CCCN(Cc2cccc(OC(F)(F)F)c2)C1 (centres undefined)
A-375 [1]
  IC50: > 20 µM
A-375 [2]
  EC50: > 20 µM

## O=C(Nc1ccc(-c2cscn2)cc1)C1CN(Cc2ccc(F)c(F)c2)C1
A-375 [1]
  IC50: > 20 µM
A-375 [2]
  EC50: > 20 µM

## O=C(Nc1ccc(-c2cscn2)cc1)C1CCCN(Cc2cccc(C(F)(F)F)c2)C1 (centres undefined)
A-375 [1]
  IC50: > 20 µM
A-375 [2]
  EC50: > 20 µM

## O=C(Nc1ccc2scnc2c1)C1CCCN(Cc2ccc(F)c(F)c2)C1 (centres undefined)
A-375 [1]
  IC50: > 20 µM
A-375 [2]
  EC50: > 20 µM

## O=C(Nc1ccc(-c2cscn2)cc1)C1CCCN(Cc2ccc(F)cc2)C1 (centres undefined)
A-375 [1]
  IC50: 2.25 µM
A-375 [2]
  EC50: 5 µM

## COc1cccc(CN2CCCC(C(=O)Nc3ccc(-c4cscn4)cc3)C2)c1 (centres undefined)
A-375 [1]
  IC50: > 20 µM
A-375 [2]
  EC50: > 20 µM

## O=C(Nc1ccc(-c2cscn2)cc1)C1CCCN(C(=O)c2ccc(F)c(F)c2)C1 (centres undefined)
A-375 [1]
  IC50: > 20 µM
A-375 [2]
  EC50: > 20 µM

## O=C(Nc1ccc(-c2ccc[nH]2)cc1)[C@@H]1CCCN(Cc2ccc(F)c(F)c2)C1
A-375 [1]
  IC50: 18 µM
A-375 [2]
  EC50: 19.9 µM

## O=C(Nc1ccc(-c2cccs2)cc1)C1CCCN(Cc2ccc(F)c(F)c2)C1 (centres undefined)
A-375 [1]
  IC50: 0.39 µM
A-375 [2]
  EC50: 0.53 µM

## O=C(Nc1ccc(-c2cscn2)cc1)C1CCN(Cc2ccc(F)c(F)c2)CC1
A-375 [1]
  IC50: > 20 µM
A-375 [2]
  EC50: 19 µM

## O=C(Nc1ccc(-c2ccco2)cc1)C1CCCN(Cc2ccc(F)c(F)c2)C1 (centres undefined)
A-375 [1]
  IC50: 1.04 µM
A-375 [2]
  EC50: 2.2 µM

## O=C(Nc1ccc(-c2cscn2)cc1)C1CCCN(Cc2ccc3cn[nH]c3c2)C1 (centres undefined)
A-375 [1]
  IC50: > 20 µM
A-375 [2]
  EC50: > 20 µM

## O=C(Nc1ccc(-c2ccc[nH]2)cn1)[C@H]1CCCN(Cc2ccc(F)c(F)c2)C1
[4]
  Stabilty: Stable
A-375 [8]
  Activity: Active
A-375 [5]
  Activity: Active
A-375 [9]
  Activity: Active
A-375 [10]
  Activity: Active
A-375 [1]
  IC50: 0.03 µM
A-375 [2]
  EC50: 0.04 µM
[7]
  Stabilty: Stable

## O=C(Nc1ccc(-c2cscn2)cc1)C1CCCN(Cc2cc(F)c(F)c(F)c2)C1 (centres undefined)
A-375 [1]
  IC50: 0.4 µM
A-375 [2]
  EC50: 1.26 µM

## O=C(Nc1ccc(-c2cscn2)cc1)C1CCN(Cc2ccc(F)c(F)c2)C1 (centres undefined)
A-375 [1]
  IC50: 10 µM
A-375 [2]
  EC50: 8 µM

## O=C(Nc1ccc(-c2cc[nH]c2)cc1)C1CCCN(Cc2ccc(F)c(F)c2)C1 (centres undefined)
A-375 [1]
  IC50: 1.42 µM
A-375 [2]
  EC50: 2.61 µM

## O=C(Nc1ccc(-c2ccc[nH]2)cc1)[C@H]1CCCN(Cc2ccc(F)c(F)c2)C1
A-375 [1]
  IC50: 0.19 µM
A-375 [2]
  EC50: 0.14 µM

## O=C(Nc1ccc(-c2ncc[nH]2)cc1)C1CCCN(Cc2ccc(F)c(F)c2)C1 (centres undefined)
A-375 [1]
  IC50: 19 µM
A-375 [2]
  EC50: 8 µM

## O=C(Nc1ccc(-c2nccs2)cc1)C1CCCN(Cc2ccc(F)c(F)c2)C1 (centres undefined)
A-375 [1]
  IC50: 0.24 µM
A-375 [2]
  EC50: 0.8 µM

## O=C(NC1CCCN(Cc2ccc(F)c(F)c2)C1)c1ccc(-c2cscn2)cc1 (centres undefined)
A-375 [1]
  IC50: > 20 µM
A-375 [2]
  EC50: > 20 µM

## COc1cc(-c2cscn2)ccc1NC(=O)C1CCCN(Cc2ccc(F)c(F)c2)C1 (centres undefined)
A-375 [1]
  IC50: 0.58 µM
A-375 [2]
  EC50: 4 µM

## O=C(Nc1ccc(-c2ccncc2)cc1)C1CCCN(Cc2ccc(F)c(F)c2)C1 (centres undefined)
A-375 [1]
  IC50: 0.6 µM
A-375 [2]
  EC50: 1.18 µM

## O=C(Nc1ccc(-c2ccoc2)cc1)C1CCCN(Cc2ccc(F)c(F)c2)C1 (centres undefined)
A-375 [1]
  IC50: 1.29 µM
A-375 [2]
  EC50: 3 µM

## O=C(Nc1ccc(-c2cscn2)cc1)[C@H]1CCCN(Cc2ccc(F)c(F)c2)C1
A-375 [1]
  IC50: 0.19 µM
A-375 [2]
  EC50: 0.27 µM
